Several values for one entry are separate records, joined by “and”; a condition that tells them apart may be missing. Equal values may be shown once. Read-outs that look alike come from different tables or passages of the source. Marks after values point to notes of the source that are not given here. Values belong to the molecule of their own block, whether it stands above or below them.
Assays:
[1] = assay type: in vivo, human; settings: for AUC0–∞ of metabolite, gMean (gCV%) / Cmax of metabolite, gMean (gCV%) / t1/2, gMean (gCV%) / fe0–72 (fraction excreted unchanged in urine), gMean (gCV%): single oral nintedanib 100 mg
Outline: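 Single oral 100 mg dose of test compound as soft-gelatin capsule, fed. Adults 18–79 y, BMI 18.5–34 kg/m2: Child-Pugh A (score 5–6) or B (7–9) hepatic impairment, plus matched healthy controls. Plasma sampled to day 8 for parent and metabolites. AUC0–∞, Cmax and AUC0–tz compared by log-scale ANOVA (hepatic status fixed, matched pair random); other parameters descriptive.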

[2] = assay type: in vitro ADME, human; settings: for Protein-bound fraction, mean ± SD: plasma spiked with 100 ng/mL 14C-labeled compound
Outline: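 Predose plasma from Child-Pugh A, Child-Pugh B and matched healthy subjects was spiked ex vivo with 100 ng/mL [14C]-labelled test compound or its [14C]-labelled metabolite. Binding was measured in vitro by equilibrium dialysis, with radioactivity quantified by liquid scintillation counting. The protein-bound fraction is reported as the group mean ± SD.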

[3] = cited from earlier work
[4] = ref BI, data on file, cited from earlier work
[5] = tested on: P‐glycoprotein; settings: cited from earlier work
[6] = Safety and tolerability; assay type: in vivo, human
Outline: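 Open-label, parallel-group, matched-group phase 1 study in adults aged 18–79 with BMI 18.5–34 kg/m2 (Child-Pugh A, Child-Pugh B, and healthy subjects matched by age, weight, race, smoking and sex). Each subject took one oral soft-gelatin capsule with 240 mL water, fed. AEs were recorded from dosing to the end of the 28-day follow-up and coded by MedDRA v17.1. Relatedness was judged by the investigator.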

[7] = Child-Pugh A subjects vs healthy subjects
[8] = Child-Pugh A, Child-Pugh B, healthy subjects
[9] = Child-Pugh B subjects vs healthy subjects
[10] = Child-Pugh A matched healthy subjects (n = 8)
[11] = Child-Pugh B matched healthy subjects (n = 8)
[12] = Child-Pugh A vs matched healthy subjects
[13] = Child-Pugh B vs matched healthy subjects
[14] = single 100 mg dose, Child-Pugh A (n = 8)
[15] = single 100 mg dose, Child-Pugh B (n = 8)
[16] = single 100 mg dose, Healthy (n = 17)

- AUC0–∞, fold higher than in healthy subjects [1, 7]: ~1.5 fold
- Cmax, comparison across groups [1, 8]: comparable across groups
- AUC0–∞, fold higher than in healthy subjects [1, 9]: ~3.5 fold
- AUC0–∞ of metabolite, gMean (gCV%) ([1]; Child-Pugh A (n = 8)): 1040 (95.9) ng∙h/mL
- Cmax of metabolite, gMean (gCV%) ([1]; Child-Pugh A (n = 8)): 15.1 (113) ng/mL
- t1/2, gMean (gCV%) ([1]; Child-Pugh A (n = 8)): 41.1 (45.5) h
- AUC0–∞ of metabolite, gMean (gCV%) [1, 10]: 657 (66.8) ng∙h/mL
- Cmax of metabolite, gMean (gCV%) [1, 10]: 11.4 (62.0) ng/mL
- t1/2, gMean (gCV%) [1, 10]: 31.9 (34.1) h
- AUC0–∞ of metabolite, gMean (gCV%) ([1]; Child-Pugh B (n = 8)): 2650 (285) ng∙h/mL
- Cmax of metabolite, gMean (gCV%) ([1]; Child-Pugh B (n = 8)): 19.6 (201) ng/mL
- t1/2, gMean (gCV%) ([1]; Child-Pugh B (n = 8)): 57.4 (114) h
- AUC0–∞ of metabolite, gMean (gCV%) [1, 11]: 761 (69.1) ng∙h/mL
- Cmax of metabolite, gMean (gCV%) [1, 11]: 12.7 (76.2) ng/mL
- t1/2, gMean (gCV%) [1, 11]: 28.3 (21.9) h
SMILES: CN1CCN(CC(=O)N(C)c2ccc(N/C(=C3\C(=O)Nc4cc(C(=O)O[C@@H]5O[C@H](C(=O)O)[C@@H](O)[C@H](O)[C@H]5O)ccc43)c3ccccc3)cc2)CC1 [BIBF 1202 glucuronide]

- Exposure, fold higher than in healthy subjects [1, 7]: ~2 fold
- AUC0–∞, fold higher than in healthy subjects [1, 9]: ~17 fold
- Cmax, fold higher than in healthy subjects [1, 9]: 9 fold
- AUC0–∞ of metabolite, gMean (gCV%) ([1]; Child-Pugh A (n = 8)): 216 (81.8) ng∙h/mL
- Cmax of metabolite, gMean (gCV%) ([1]; Child-Pugh A (n = 8)): 17.4 (47.1) ng/mL
- t1/2, gMean (gCV%) ([1]; Child-Pugh A (n = 8)): 39.1 (53.8) h
- AUC0–∞ of metabolite, gMean (gCV%) [1, 10]: 86.8 (48.8) ng∙h/mL
- Cmax of metabolite, gMean (gCV%) [1, 10]: 7.55 (56.2) ng/mL
- t1/2, gMean (gCV%) [1, 10]: 24.7 (65.1) h
- AUC0–∞ of metabolite, gMean (gCV%) ([1]; Child-Pugh B (n = 8)): 1190 (86.4) ng∙h/mL
- Cmax of metabolite, gMean (gCV%) ([1]; Child-Pugh B (n = 8)): 60.7 (75.2) ng/mL
- t1/2, gMean (gCV%) ([1]; Child-Pugh B (n = 8)): 46.9 (16.6) h
- AUC0–∞ of metabolite, gMean (gCV%) [1, 11]: 70.4 (38.7) ng∙h/mL
- Cmax of metabolite, gMean (gCV%) [1, 11]: 6.47 (57.5) ng/mL
- t1/2, gMean (gCV%) [1, 11]: 23.6 (50.1) h
- Protein-bound fraction, mean ± SD ([2]; Child-Pugh A (n = 8)): 81.2 ± 3.6%
- Protein-bound fraction, mean ± SD ([2]; Child-Pugh B (n = 8)): 82.4 ± 5.5%
- Protein-bound fraction, mean ± SD ([2]; Healthy (n = 17)): 85.0 ± 3.0%
SMILES: CN1CCN(CC(=O)N(C)c2ccc(N/C(=C3\C(=O)Nc4cc(C(=O)O)ccc43)c3ccccc3)cc2)CC1 [BIBF 1202]

- Exposure, fold higher than in healthy subjects [1, 7]: ~2 fold
- AUC0–tz, adjusted gMean ratio [1, 12]: 216.8%
- AUC0–∞, adjusted gMean ratio [1, 12]: 215.4%
- Cmax, adjusted gMean ratio [1, 12]: 221.8%
- Renal clearance, comparison across groups [1, 8]: comparable across groups
- Exposure, fold higher than in healthy subjects [1, 9]: ~8 fold
- AUC0–tz, adjusted gMean ratio [1, 13]: 870.7%
- AUC0–∞, adjusted gMean ratio [1, 13]: 867.1%
- Cmax, adjusted gMean ratio [1, 13]: 761.0%
- Time at which Cmax was reached, range ([1]; individual range across all groups): 1 to 8 h
- Median time at which Cmax was reached ([1]; medians across Child-Pugh A, Child-Pugh B and healthy subjects): 3 to 4 h
- fe0–72 (fraction excreted unchanged in urine), gMean (gCV%) ([1]; Child-Pugh A (n = 8)): 0.204 (96.2) %
- fe0–72 (fraction excreted unchanged in urine), gMean (gCV%) [1, 10]: 0.102 (37.9) %
- fe0–72 (fraction excreted unchanged in urine), gMean (gCV%) ([1]; Child-Pugh B (n = 7)): 0.543 (31.7)^b %
- fe0–72 (fraction excreted unchanged in urine), gMean (gCV%) [1, 11]: 0.0945 (28.7) %
- Protein-bound fraction ([2]; across the groups): > 99%
SMILES: COC(=O)c1ccc2c(c1)NC(=O)/C2=C(\Nc1ccc(N(C)C(=O)CN2CCN(C)CC2)cc1)c1ccccc1 [Nintedanib]
- Time of absorption (delay by food) ([3]; after food intake): ~4 h
- Terminal half-life [3]: 10 to 15 h
- Time of absorption (delay by food) ([3]; fasted conditions): approximately 2 hours
- Exposure increase when administered after food intake ([3]; fed vs fasted): approximately 20%
- Total body clearance ([3]; healthy subjects): 1390 mL/min
- Elimination through biliary/fecal excretion ([3]; in vivo): > 90%
- Absolute bioavailability ([3]; nintedanib 100 mg in healthy volunteers): approximately 5%
- Time to steady state ([3]; of dosing): ≤ 7 days
- Time to maximum plasma concentration ([3]; oral administration): 2 to 4 h
- Time to maximum plasma concentrations ([4]; Asian (n = 39) and European (n = 32) patients with impaired hepatic function and advanced HCC): 2 to 3 h
- Exposure, fold higher in group II compared with group I ([4]; group II: ALT or AST >2 to ≤5 × ULN or Child-Pugh score 7, group I: ALT and AST ≤ 2 × ULN and Child-Pugh score 5–6): ~2 fold
- P-glycoprotein substrate [5]: substrate of P‐glycoprotein
- Severe or serious AEs ([6]; all groups, single 100 mg dose): No severe or serious AEs were reported
- Tolerability ([6]; all groups, single dose of 100 mg): well tolerated
- Diarrhea [6, 14]: 0 n (%)
- Headache [6, 14]: 0 n (%)
- Nausea [6, 14]: 0 n (%)
- Pruritus [6, 14]: 0 n (%)
- Skin irritation [6, 14]: 0 n (%)
- Vomiting [6, 14]: 0 n (%)
- Diarrhea [6, 15]: 1 (12.5) n (%)
- Headache [6, 15]: 0 n (%)
- Nausea [6, 15]: 1 (12.5) n (%)
- Pruritus [6, 15]: 1 (12.5) n (%)
- Skin irritation [6, 15]: 1 (12.5) n (%)
- Subjects with any AE [6, 15]: 3 n (%) and 3 (37.5) n (%)
- Vomiting [6, 15]: 0 n (%)
- Diarrhea [6, 16]: 0 n (%)
- Headache [6, 16]: 1 (5.9) n (%)
- Nausea [6, 16]: 2 (11.8) n (%)
- Pruritus [6, 16]: 0 n (%)
- Skin irritation [6, 16]: 0 n (%)
- Subjects with any AE [6, 16]: 3 n (%) and 3 (17.6) n (%)
- Vomiting [6, 16]: 1 (5.9) n (%)
